Experimental data published in ChEMBL document CHEMBL1909601, “Synthesis and structure-activity relationship studies of dihydronaphthyridinediones as a novel structural class of potent and selective PDE7 inhibitors” (Bioorg Med Chem Lett, 2011).

Experiments:
Homo sapiens = species on record: Homo sapiens; experiment: Selectivity ratio of IC50 for human recombinant PDE4A4 to IC50 for human recombinant PDE7A1
Summary of the method: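 Ratio of IC50 values for the two enzymes. PDE4A4 run at 500 nM [3H]-cAMP with a 10 µM rolipram background; PDE7A1 run at 20 nM [3H]-cAMP with a no-enzyme background. Both used full-length human enzymes from Sf21 cells, 30 min at 37 °C, pH 7.4 Tris/MgSO4, SPA read-out.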

[1] = biological target: 3',5'-cyclic-AMP phosphodiesterase 4A (Homo sapiens, UniProt P27815); experiment: Inhibition of human recombinant PDE4A4 expressed in baculovirus infected insect Sf21 cells after 30 mins by scintillation proximity assay
Sequence of 3',5'-cyclic-AMP phosphodiesterase 4A (P27815 whole entry): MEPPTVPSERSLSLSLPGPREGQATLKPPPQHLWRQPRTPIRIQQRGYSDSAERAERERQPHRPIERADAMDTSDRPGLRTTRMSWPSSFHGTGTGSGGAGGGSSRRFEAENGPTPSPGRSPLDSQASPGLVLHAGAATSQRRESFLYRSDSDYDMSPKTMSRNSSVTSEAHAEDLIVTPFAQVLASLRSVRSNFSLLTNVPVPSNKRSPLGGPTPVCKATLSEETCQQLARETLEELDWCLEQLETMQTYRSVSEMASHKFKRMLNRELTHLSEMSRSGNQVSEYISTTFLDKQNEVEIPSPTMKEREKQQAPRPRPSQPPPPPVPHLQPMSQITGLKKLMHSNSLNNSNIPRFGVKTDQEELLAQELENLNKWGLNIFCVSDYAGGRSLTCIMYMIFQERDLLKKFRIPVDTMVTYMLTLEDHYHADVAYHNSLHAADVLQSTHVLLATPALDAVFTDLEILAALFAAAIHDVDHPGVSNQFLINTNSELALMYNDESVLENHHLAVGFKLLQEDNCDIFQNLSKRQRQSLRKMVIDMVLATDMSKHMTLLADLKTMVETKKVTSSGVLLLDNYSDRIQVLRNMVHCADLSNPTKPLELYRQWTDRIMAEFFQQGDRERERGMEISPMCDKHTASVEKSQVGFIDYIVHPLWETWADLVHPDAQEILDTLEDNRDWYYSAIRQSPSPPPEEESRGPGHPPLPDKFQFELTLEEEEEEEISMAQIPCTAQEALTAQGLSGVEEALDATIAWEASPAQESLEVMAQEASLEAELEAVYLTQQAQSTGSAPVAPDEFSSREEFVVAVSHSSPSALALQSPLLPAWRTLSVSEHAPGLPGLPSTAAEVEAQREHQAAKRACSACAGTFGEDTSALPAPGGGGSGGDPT
Summary of the method: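 Full-length human recombinant enzyme expressed in baculovirus-infected Sf21 cells. Scintillation proximity assay with 500 nM [3H]-cAMP substrate in 80 mM Tris/10 mM MgSO4, pH 7.4. Incubated 30 min at 37 °C, then SPA beads added and plates counted. Background taken in presence of 10 µM rolipram. IC50 reported.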

[2] = biological target: High affinity 3',5'-cyclic-AMP phosphodiesterase 7A (Homo sapiens, UniProt Q13946); experiment: Inhibition of human recombinant PDE7A1 expressed in baculovirus infected insect Sf21 cells after 30 mins by scintillation proximity assay
Sequence of High affinity 3',5'-cyclic-AMP phosphodiesterase 7A (Q13946 whole entry): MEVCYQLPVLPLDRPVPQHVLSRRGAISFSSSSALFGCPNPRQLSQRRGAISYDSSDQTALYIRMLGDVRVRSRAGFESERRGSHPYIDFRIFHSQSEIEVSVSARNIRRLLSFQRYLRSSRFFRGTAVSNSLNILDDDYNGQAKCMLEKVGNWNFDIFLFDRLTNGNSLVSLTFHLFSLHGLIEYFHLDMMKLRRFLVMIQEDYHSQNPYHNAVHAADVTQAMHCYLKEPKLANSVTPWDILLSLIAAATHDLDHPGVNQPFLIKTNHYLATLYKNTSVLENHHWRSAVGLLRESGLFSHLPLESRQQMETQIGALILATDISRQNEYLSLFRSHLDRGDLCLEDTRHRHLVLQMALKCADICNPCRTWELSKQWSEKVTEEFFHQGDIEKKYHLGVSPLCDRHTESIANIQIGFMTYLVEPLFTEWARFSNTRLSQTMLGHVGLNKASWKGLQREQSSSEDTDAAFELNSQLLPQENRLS
Summary of the method: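 Full-length human recombinant PDE7A1 produced in baculovirus-infected Sf21 cells. SPA read-out with [3H]-cAMP at 20 nM in 80 mM Tris/10 mM MgSO4, pH 7.4. Reaction run 30 min at 37 °C before bead addition and scintillation counting. Background measured without enzyme. IC50 derived.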

[3] = biological target: cAMP and cAMP-inhibited cGMP 3',5'-cyclic phosphodiesterase 10A (Homo sapiens, UniProt Q9Y233); experiment: Inhibition of human recombinant PDE10A
Sequence of cAMP and cAMP-inhibited cGMP 3',5'-cyclic phosphodiesterase 10A (Q9Y233 whole entry): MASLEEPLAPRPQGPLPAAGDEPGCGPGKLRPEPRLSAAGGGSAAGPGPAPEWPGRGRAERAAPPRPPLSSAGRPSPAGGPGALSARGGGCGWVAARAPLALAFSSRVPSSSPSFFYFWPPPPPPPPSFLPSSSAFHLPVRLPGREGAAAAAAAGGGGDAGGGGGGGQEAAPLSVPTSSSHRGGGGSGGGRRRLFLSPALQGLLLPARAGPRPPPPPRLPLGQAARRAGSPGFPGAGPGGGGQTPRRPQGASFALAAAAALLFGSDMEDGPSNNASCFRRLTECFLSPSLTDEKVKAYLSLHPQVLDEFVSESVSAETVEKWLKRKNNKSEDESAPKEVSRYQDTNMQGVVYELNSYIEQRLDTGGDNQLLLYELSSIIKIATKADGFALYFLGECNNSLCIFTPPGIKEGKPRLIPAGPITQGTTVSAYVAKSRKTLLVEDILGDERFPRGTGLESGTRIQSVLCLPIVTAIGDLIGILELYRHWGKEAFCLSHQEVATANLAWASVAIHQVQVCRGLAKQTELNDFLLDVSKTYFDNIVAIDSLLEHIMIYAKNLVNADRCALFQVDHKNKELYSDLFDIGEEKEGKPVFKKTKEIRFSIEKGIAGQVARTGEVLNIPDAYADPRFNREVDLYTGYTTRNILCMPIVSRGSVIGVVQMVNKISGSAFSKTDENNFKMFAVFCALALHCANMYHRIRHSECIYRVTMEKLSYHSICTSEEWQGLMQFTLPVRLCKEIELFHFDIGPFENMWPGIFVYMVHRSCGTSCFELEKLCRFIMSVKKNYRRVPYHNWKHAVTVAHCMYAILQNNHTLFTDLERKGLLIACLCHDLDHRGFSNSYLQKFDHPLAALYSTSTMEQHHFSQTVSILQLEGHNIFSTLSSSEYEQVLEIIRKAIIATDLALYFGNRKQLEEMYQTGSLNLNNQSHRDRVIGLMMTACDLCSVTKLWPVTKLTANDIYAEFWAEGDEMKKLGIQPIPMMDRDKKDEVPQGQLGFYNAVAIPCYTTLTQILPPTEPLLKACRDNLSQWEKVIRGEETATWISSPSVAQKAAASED

[4] = biological target: cGMP-dependent 3',5'-cyclic phosphodiesterase (Homo sapiens, UniProt O00408); experiment: Inhibition of human recombinant PDE2A
Sequence of cGMP-dependent 3',5'-cyclic phosphodiesterase (O00408 whole entry): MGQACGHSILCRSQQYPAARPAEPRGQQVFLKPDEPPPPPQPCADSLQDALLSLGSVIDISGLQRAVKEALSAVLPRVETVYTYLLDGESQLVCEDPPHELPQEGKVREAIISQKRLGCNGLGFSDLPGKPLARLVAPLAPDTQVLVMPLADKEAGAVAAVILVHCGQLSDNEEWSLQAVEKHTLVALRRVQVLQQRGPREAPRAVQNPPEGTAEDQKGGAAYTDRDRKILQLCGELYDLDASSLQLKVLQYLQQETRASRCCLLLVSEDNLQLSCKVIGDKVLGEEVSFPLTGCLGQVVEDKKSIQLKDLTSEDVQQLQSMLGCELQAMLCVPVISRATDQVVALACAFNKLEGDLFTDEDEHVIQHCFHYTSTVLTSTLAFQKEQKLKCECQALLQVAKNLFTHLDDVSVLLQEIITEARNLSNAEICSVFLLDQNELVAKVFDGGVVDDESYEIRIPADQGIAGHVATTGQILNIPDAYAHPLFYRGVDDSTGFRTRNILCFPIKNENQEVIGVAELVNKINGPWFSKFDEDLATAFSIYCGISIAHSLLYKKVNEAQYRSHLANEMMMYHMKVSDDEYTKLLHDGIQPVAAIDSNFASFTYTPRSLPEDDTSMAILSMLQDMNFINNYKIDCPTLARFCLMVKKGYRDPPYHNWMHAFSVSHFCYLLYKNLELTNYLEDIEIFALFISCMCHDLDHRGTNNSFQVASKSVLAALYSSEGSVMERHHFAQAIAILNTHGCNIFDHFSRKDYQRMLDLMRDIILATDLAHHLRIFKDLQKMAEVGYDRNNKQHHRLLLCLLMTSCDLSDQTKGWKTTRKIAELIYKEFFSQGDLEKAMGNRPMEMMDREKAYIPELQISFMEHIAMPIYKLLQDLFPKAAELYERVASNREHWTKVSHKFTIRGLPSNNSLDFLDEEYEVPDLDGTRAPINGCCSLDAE

[5] = Inhibition of bovine PDE6; design: species or system Bos taurus
[6] = biological target: cGMP-inhibited 3',5'-cyclic phosphodiesterase 3A (Homo sapiens, UniProt Q14432); experiment: Inhibition of human recombinant PDE3A
[7] = biological target: High affinity cAMP-specific and IBMX-insensitive 3',5'-cyclic phosphodiesterase 8A (Homo sapiens, UniProt O60658); experiment: Inhibition of human recombinant PDE8A
[8] = biological target: Dual specificity calcium/calmodulin-dependent 3',5'-cyclic nucleotide phosphodiesterase 1B (Homo sapiens, UniProt Q01064); experiment: Inhibition of human recombinant PDE1B
[9] = biological target: Dual 3',5'-cyclic-AMP and -GMP phosphodiesterase 11A (Homo sapiens, UniProt Q9HCR9); experiment: Inhibition of human recombinant PDE11A
Sequence of Dual 3',5'-cyclic-AMP and -GMP phosphodiesterase 11A (Q9HCR9 whole entry): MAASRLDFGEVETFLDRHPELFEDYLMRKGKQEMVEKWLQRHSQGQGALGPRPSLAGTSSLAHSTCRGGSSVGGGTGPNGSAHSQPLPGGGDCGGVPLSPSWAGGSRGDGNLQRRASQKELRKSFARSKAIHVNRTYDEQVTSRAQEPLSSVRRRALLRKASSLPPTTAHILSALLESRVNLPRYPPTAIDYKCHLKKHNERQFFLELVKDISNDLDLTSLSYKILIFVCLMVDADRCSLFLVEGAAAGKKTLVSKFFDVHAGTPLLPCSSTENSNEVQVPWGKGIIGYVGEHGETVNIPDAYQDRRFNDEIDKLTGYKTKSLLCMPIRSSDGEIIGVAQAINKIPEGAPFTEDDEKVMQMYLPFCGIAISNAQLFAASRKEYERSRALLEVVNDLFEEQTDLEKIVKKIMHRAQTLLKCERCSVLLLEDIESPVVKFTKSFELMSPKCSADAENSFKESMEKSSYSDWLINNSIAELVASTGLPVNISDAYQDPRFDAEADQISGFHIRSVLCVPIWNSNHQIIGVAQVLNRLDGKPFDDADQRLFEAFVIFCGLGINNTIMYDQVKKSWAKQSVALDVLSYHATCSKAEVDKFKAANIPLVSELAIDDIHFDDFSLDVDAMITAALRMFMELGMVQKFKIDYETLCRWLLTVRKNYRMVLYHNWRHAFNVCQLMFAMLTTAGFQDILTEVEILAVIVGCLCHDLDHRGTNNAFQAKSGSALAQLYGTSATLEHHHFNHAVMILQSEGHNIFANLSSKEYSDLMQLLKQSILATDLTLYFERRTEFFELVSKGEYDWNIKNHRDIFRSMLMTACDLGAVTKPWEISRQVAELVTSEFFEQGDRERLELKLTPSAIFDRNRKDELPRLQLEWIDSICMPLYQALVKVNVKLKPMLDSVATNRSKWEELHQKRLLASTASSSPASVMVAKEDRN

[10] = biological target: High affinity cGMP-specific 3',5'-cyclic phosphodiesterase 9A (Homo sapiens, UniProt O76083); experiment: Inhibition of human recombinant PDE9A
Sequence of High affinity cGMP-specific 3',5'-cyclic phosphodiesterase 9A (O76083 whole entry): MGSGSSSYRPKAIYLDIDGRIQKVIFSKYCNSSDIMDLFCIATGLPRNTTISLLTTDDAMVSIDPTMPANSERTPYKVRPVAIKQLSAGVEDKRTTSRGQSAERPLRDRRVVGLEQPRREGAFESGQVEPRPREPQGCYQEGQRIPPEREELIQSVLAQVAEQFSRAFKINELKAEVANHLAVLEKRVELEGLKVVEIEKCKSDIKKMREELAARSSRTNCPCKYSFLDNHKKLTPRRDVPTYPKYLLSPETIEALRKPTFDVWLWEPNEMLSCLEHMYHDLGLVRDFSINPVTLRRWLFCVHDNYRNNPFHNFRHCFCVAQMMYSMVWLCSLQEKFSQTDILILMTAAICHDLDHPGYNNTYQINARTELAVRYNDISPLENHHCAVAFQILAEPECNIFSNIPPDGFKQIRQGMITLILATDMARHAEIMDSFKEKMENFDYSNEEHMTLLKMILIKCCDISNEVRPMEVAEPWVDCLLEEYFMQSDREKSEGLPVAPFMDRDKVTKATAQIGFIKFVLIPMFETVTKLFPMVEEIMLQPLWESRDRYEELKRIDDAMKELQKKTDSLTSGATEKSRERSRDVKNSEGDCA

[11] = biological target: cGMP-specific 3',5'-cyclic phosphodiesterase (Homo sapiens, UniProt O76074); experiment: Inhibition of human recombinant PDE5A

Compound	IC50 [1] [nM]	IC50 [2] [nM]	further results
CCN(CC)c1ccc(NC(=O)c2cn(Cc3c(F)cccc3Cl)c3ccc(=O)[nH]c3c2=O)cc1	> 5000	60	IC50 [3]: > 5000 nM; IC50 [4]: > 5000 nM; IC50 [5]: > 5000 nM; IC50 [6]: > 5000 nM; Ratio IC50 (Homo sapiens): > 83; IC50 [7]: > 5000 nM; IC50 [8]: > 5000 nM; IC50 [9]: > 5000 nM; IC50 [10]: > 5000 nM; IC50 [11]: > 5000 nM
O=C(Nc1ccc(N2CCCCC2)cc1)c1cn(Cc2c(F)cccc2F)c2ccc(=O)[nH]c2c1=O	> 1000	124	
N#Cc1ccc(NC(=O)c2cn(Cc3c(F)cccc3F)c3ccc(=O)[nH]c3c2=O)cc1	> 1000	96	
COc1cc(NC(=O)c2cn(Cc3ccccc3)c3ccc(=O)[nH]c3c2=O)cc(OC)c1OC	> 1000	686	
O=C(Nc1ccc(OC(F)(F)F)cc1)c1cn(Cc2c(F)cccc2F)c2ccc(=O)[nH]c2c1=O	> 1000	90	
COc1ccc(NC(=O)c2cn(Cc3c(F)cccc3F)c3ccc(=O)[nH]c3c2=O)cc1	> 1000	151	
CS(=O)(=O)c1ccc(NC(=O)c2cn(Cc3c(F)cccc3F)c3ccc(=O)[nH]c3c2=O)cc1	> 1000	27	
O=C(Nc1ccc(N2CCOCC2)cc1)c1cn(Cc2ccc(OC(F)(F)F)cc2)c2ccc(=O)[nH]c2c1=O	> 1000	> 1000	
COc1ccc(NC(=O)c2cn(Cc3c(F)cccc3Cl)c3ccc(=O)[nH]c3c2=O)cc1Cl	> 1000	34	
CC(=O)c1ccc(NC(=O)c2cn(Cc3c(F)cccc3F)c3ccc(=O)[nH]c3c2=O)cc1	> 1000	29	
O=C(O)Cc1ccc(NC(=O)c2cn(Cc3c(F)cccc3F)c3ccc(=O)[nH]c3c2=O)cc1	> 1000	176	
O=C(Nc1ccc(N2CCOCC2)cc1)c1cn(Cc2ccc(F)cc2F)c2ccc(=O)[nH]c2c1=O	> 1000	> 1000	
O=C(Nc1ccc(N2CCOCC2)cc1)c1cn(Cc2c(F)cccc2Cl)c2ccc(=O)[nH]c2c1=O	> 1000	13	IC50 [3]: > 1000 nM; IC50 [4]: > 1000 nM; IC50 [5]: > 1000 nM; IC50 [6]: > 1000 nM; Ratio IC50 (Homo sapiens): > 77; IC50 [7]: > 1000 nM; IC50 [8]: > 1000 nM; IC50 [9]: > 1000 nM; IC50 [10]: > 1000 nM; IC50 [11]: > 1000 nM
COc1cc(NC(=O)c2cn(Cc3ccccc3Cl)c3ccc(=O)[nH]c3c2=O)cc(OC)c1OC	> 1000	178	
O=C(Nc1ccc(N2CCOCC2)cc1)c1cn(Cc2ccccc2C(F)(F)F)c2ccc(=O)[nH]c2c1=O	> 1000	> 1000	
COc1cc(NC(=O)c2cn(Cc3c(F)cccc3F)c3ccc(=O)[nH]c3c2=O)cc(OC)c1	> 1000	212	

Now from value to compound, other results behind:

IC50 [1] [nM]	IC50 [2] [nM]	Compound	further results
402	39	CN(C)c1ccc(NC(=O)c2cn(Cc3c(F)cccc3Cl)c3ccc(=O)[nH]c3c2=O)cc1	Ratio IC50 (Homo sapiens): 6
161	18	CC(=O)c1ccc(NC(=O)c2cn(Cc3c(F)cccc3Cl)c3ccc(=O)[nH]c3c2=O)cc1	Ratio IC50 (Homo sapiens): 6
90	10	NC(=O)c1ccc(NC(=O)c2cn(Cc3c(F)cccc3Cl)c3ccc(=O)[nH]c3c2=O)cc1	Ratio IC50 (Homo sapiens): 6
1420	59	CS(=O)(=O)c1cccc(NC(=O)c2cn(Cc3c(F)cccc3Cl)c3ccc(=O)[nH]c3c2=O)c1	Ratio IC50 (Homo sapiens): 24
> 1000	105	O=C(Nc1ccc(O)cc1)c1cn(Cc2c(F)cccc2F)c2ccc(=O)[nH]c2c1=O	
> 1000	206	COc1cc(NC(=O)c2cn(Cc3ccccc3F)c3ccc(=O)[nH]c3c2=O)cc(OC)c1OC	
> 1000	266	Cc1ccccc1Cn1cc(C(=O)Nc2ccc(N3CCOCC3)cc2)c(=O)c2[nH]c(=O)ccc21	
156	18	CNC(=O)c1ccc(NC(=O)c2cn(Cc3c(F)cccc3Cl)c3ccc(=O)[nH]c3c2=O)cc1	
477	104	Nc1ccc(NC(=O)c2cn(Cc3c(F)cccc3F)c3ccc(=O)[nH]c3c2=O)cc1	
580	44	NC(=O)c1cccc(NC(=O)c2cn(Cc3c(F)cccc3Cl)c3ccc(=O)[nH]c3c2=O)c1	Ratio IC50 (Homo sapiens): 6
73	12	CS(=O)(=O)c1ccc(NC(=O)c2cn(Cc3c(F)cccc3Cl)c3ccc(=O)[nH]c3c2=O)cc1	Ratio IC50 (Homo sapiens): 6
458	34	NS(=O)(=O)c1ccc(NC(=O)c2cn(Cc3c(F)cccc3F)c3ccc(=O)[nH]c3c2=O)cc1	
362	17	CC(=O)Nc1ccc(NC(=O)c2cn(Cc3c(F)cccc3Cl)c3ccc(=O)[nH]c3c2=O)cc1	Ratio IC50 (Homo sapiens): 6
442	46	CCN(CC)c1ccc(NC(=O)c2cn(Cc3c(F)cccc3F)c3ccc(=O)[nH]c3c2=O)cc1	
219	> 1000	O=C(Nc1c(F)cccc1F)c1cn(Cc2c(F)cccc2F)c2ccc(=O)[nH]c2c1=O	
471	66	CN(C)c1ccc(NC(=O)c2cn(Cc3c(F)cccc3F)c3ccc(=O)[nH]c3c2=O)cc1	
385	20	NS(=O)(=O)c1ccc(NC(=O)c2cn(Cc3c(F)cccc3Cl)c3ccc(=O)[nH]c3c2=O)cc1	Ratio IC50 (Homo sapiens): 19
516	18	COc1cc(NC(=O)c2cn(Cc3c(F)cccc3F)c3ccc(=O)[nH]c3c2=O)cc(OC)c1OC	
